Data: article PMC3867294 (Biochemical and biophysical research communications, 2013)

Key:
[1] = test system: LPS-mediated inflammation in rats; type: in vivo; settings: n=3 rats/group
hepatocytes = settings: in-vitro; cited from earlier work
[2] = cited from earlier work
iNOS (NOS2) in rat liver = assay: iNOS expression in liver tissue by immunoblotting; type: in vivo, Sprague-Dawley rats; settings: 2.5 mg/kg mR18L with 5 mg/kg LPS; 2h post LPS; immunoblot, n=6 in LPS groups; P<0.05 vs LPS alone
[3] = test system: atherosclerosis and plasma cholesterol in mouse models; settings: oral and intravenous administration; cited from earlier work
[4] = test system: liver inflammation in endotoxemic rats; assay: Liver histology; type: in vivo, Sprague-Dawley rats; settings: 2.5 mg/kg mR18L i.p. without LPS; H&E sections; n=3
Procedure, shortened: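 Male Sprague-Dawley rats received test compound 2.5 mg/kg i.p., with or without LPS 5 mg/kg i.p. one minute before, and were killed at 2 h. Liver was formalin-fixed, paraffin-embedded, cut at 5 μm and H&E-stained. A blinded pathologist scored it subjectively. Segmented neutrophils were counted at x40, 30 fields from 10 random portal areas. n=3 control, n=4 LPS groups.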

[5] = test system: LPS-mediated inflammation in rats; assay: Protocol 2: mR18L one hour post LPS, rat plasma at 6h post LPS; type: in vivo, Sprague-Dawley rats; settings: 2.5 mg/kg mR18L one hour post 5 mg/kg LPS
Procedure, shortened: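 Rats got LPS (E. coli 026:B6, 5 mg/kg i.p.), then test compound 2.5 mg/kg one hour later; n=5/group. Plasma was taken at baseline and 6 h. Measures: cholesterol and triglycerides by kit; IL-6 and IL-10 by ELISA; endotoxin by kinetic LAL. PON1 was read as paraoxon-driven 4-nitrophenol release at 405 nm. Tests: paired t-test vs baseline, unpaired vs LPS.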

[6] = test system: LPS-mediated inflammation in rats; assay: Protocol 1: plasma cytokines; type: in vivo, Sprague-Dawley rats
[7] = test system: endotoxin activity of LPS; assay: Endotoxin activity in rat plasma by LAL assay, protocol 1; type: in vivo, Sprague-Dawley rats; settings: 2h post 5 mg/kg LPS and 2.5 mg/kg mR18L, n=5-7/group, P<0.05 vs LPS alone
Procedure, shortened: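 Adult male Sprague-Dawley rats (322±8 g) got E. coli 026:B6 LPS at 5 mg/kg i.p. and, one minute later, test compound at 2.5 mg/kg i.p. at a different site. Rats were killed at 2 h and the plasma was frozen. Endotoxin activity was read by kinetic-colorimetric LAL assay, n=5–7/group. Groups were compared by one-way ANOVA with Bonferroni, mean±SEM.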

[8] = 2.5 mg/kg mR18L i.p. one minute post 5 mg/kg LPS, 2h post LPS, n=5-7 rats/group

Substance: Ac-GFRRFLGSWARIYRAFVG-NH2 [mR18L, Ac-G-F-R-R-F-L-G-S-W-A-R-I-Y-R-A-F-V-G-NH2]
- tolerance to mR18L ([1]; 1, 2.5 and 5 mg/kg mR18L i.p. one minute post 5 mg/kg LPS i.p.): All rats demonstrated tolerance
- LPS-mediated plasma elevation of TNF-α ([1]; starting at the lowest tested dose of 1 mg/kg mR18L i.p., 5 mg/kg LPS): significantly reduced
- uptake of atherogenic lipoproteins by hepatocytes (hepatocytes): able to enhance uptake
- lytic properties relative to 18L [2]: substantially reduced lytic properties
- LPS-mediated iNOS elevation in liver (iNOS (NOS2) in rat liver): reduced
- atherosclerotic lesion formation [3]: inhibited
- plasma cholesterol levels, mainly VLDL [3]: decreased
- liver morphology and histology, mR18L alone [4]: normal morphological and histological features without signs of inflammation or tissue damage
- increase of plasma PON1 activity in LPS-treated rats ([5]; n=5, P<0.05 vs baseline): 15%
- LPS-mediated elevation of plasma triglyceride ([5]; n=5 rats/group): reduced
- plasma cholesterol ([5]; n=5 rats/group): not affecting
- reduction of plasma levels of IL-6 ([5]; n=5 rats/group, vs LPS): 57%
- reduction of plasma levels of IL-10 ([5]; n=5 rats/group, vs LPS): 38%
- increase of IL-10 to IL-6 ratio ([5]; not shown): 24%
- reduction of plasma endotoxin activity ([5]; LAL assay, n=5 rats/group, vs LPS): 30%
- LPS-mediated elevation of plasma IL-6 [6, 8]: significantly reduced
- LPS-mediated elevation of plasma TNF-α [6, 8]: significantly reduced
- plasma anti-inflammatory cytokine IL-10 [6, 8]: without significantly reducing
- normal levels of TNF-α, IL-6 and IL-10 in rat plasma, mR18L administered alone ([6]; 2.5 mg/kg mR18L i.p. without LPS, 2h, n=5 rats/control group): no effects
- endotoxin activity in plasma of LPS-treated rats [7]: significantly reduced
